Screening results deposited in PubChem by several laboratories.
Shown are actives, neighbours in structure and some others; about 4.8% of the full set was active somewhere.
697 NFkB inh: inhibitors of the PMA/ionomycin-induced NF-kB reporter in 697 B cells | inhibition, % at 4 µM | 0.33% of 330,000 active | AID 435022 | 697 B-cell NF-kB luciferase reporter, 16 h; in the data active = inhibition above about 35%
HSF-1 act: increases HSF-1 driven luciferase reporter signal | NIH3T3-HGL HSF-1 luciferase reporter, MG132, 8 h; 100% = twice DMSO control signal | activation, % at 9 µM | 1.7% of 300,000 active | AID 504408;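 active = mean replicate activation of at least 50% with a set share of replicates each reaching 50%; inconclusive = only one of those two conditions met; inactive = mean below 50% and too few replicates reaching it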;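 also: 0% = median of the neutral control wells and 100% = twice that signal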
GPR7 antagonist: human neuropeptides B/W receptor 1 antagonism; GPR7-expressing cells, fluorescence antagonist assay; 1.1% of 290,000 active; AID 1861; P48145; inhibition, % at 4.4 µM; in the data active = inhibition above about 16%, passing the limit was not always enough;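 also: cells stimulated with the agonist NPW; 0% = agonist with vehicle and 100% = vehicle without agonist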
Target sequence (P48145 whole entry, looked up): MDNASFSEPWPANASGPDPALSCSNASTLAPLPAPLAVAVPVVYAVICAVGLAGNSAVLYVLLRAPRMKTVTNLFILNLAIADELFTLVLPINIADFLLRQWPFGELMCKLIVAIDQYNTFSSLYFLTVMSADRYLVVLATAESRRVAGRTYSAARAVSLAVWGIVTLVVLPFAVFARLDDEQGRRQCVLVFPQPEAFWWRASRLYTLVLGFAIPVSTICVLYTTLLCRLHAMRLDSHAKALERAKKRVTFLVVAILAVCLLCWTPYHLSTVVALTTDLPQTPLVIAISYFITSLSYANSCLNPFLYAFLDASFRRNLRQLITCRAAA
HSF1 inhib: HSF1 inhibition. NIH3T3-HGL HSE-luciferase, MG132-induced, luminescence 8 h; stronger effect = lower value. activity change, negative = inhibition, % at 7.5 µM (by protocol). 0.77% of 300,000 active;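 active = more than half of replicate wells show activity change below -50%, luminescence cut by over half; inconclusive = some wells, but at most half, below -50%; inactive = no replicate well below -50%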;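 also: luciferase reports HSF-1 transcriptional activity via heat shock element; 0% = median of DMSO wells and -100% = zero luminescence signal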
T cruzi repl: T. cruzi replication inhibition; T. cruzi beta-gal in NIH3T3, luminescence, 90 h; 1.4% of 300,000 active; AID 1885; inhibition, % (concentration not given with the values);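 active = mean inhibition across valid replicates above about 55%, limit read from the data; inconclusive = mean below that limit but half or more replicates reach it; inactive = mean below it, under half of replicates reach it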;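 also: signal also drops with host cell toxicity which is not excluded here; 0% = plate median of DMSO wells and 100% = zero luminescence signal; higher percent means less beta-gal luminescence so fewer parasites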
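System – NIH/3T3 host cells with β-galactosidase reporter T. cruzi · Doses – single 50 nL compound addition per well in DMSO · Reagent – 5000 T. cruzi trypomastigotes/well · Medium – Low-serum DMEM with 2% FBS · Timing – ≥90 h infection period, 3 h prior cell attachment · Evaluation – parasite load inhibition, % · Technique – GalScreen luminescence, 60 min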
Jurkat NFkB inh: inhibitors of the PMA/ionomycin-induced NF-kB reporter in Jurkat cells; PMA/ionomycin-induced NF-kB luciferase reporter, luminescence; AID 435003; inhibition, % at 4 µM; 0.53% of 330,000 active; in the data active = inhibition above about 50%
697 NFkB conf: inhibitors of the PMA/ionomycin-induced NF-kB reporter in 697 B cells, retest. shares compounds with 697 NFkB inh. 697 B-cell NF-kB luciferase, 16 h. inhibition, % at 4 µM. 35% of 2,000 active; in the data active = inhibition mostly above about 28%, no sharp cut-off; inactive = mostly below about 22%
* marks the source's active call; other numbers are inactive results; i = inactive; ? = inconclusive; . = no result given.

SMILES | 697 NFkB inh | HSF-1 act | GPR7 antagonist | HSF1 inhib | T cruzi repl | Jurkat NFkB inh | 697 NFkB conf
COc1ccccc1NC(C)C(=O)Nc1ccc(C(C)=O)cc1 (stereo not given) | -25 | 11 | 9 | 3 | 2 | -17 | .
COc1ccc2c(c1)c(CC(=O)Nc1ccccc1OC)c(C)n2C(=O)c1ccc(Cl)cc1 | -2 | 9 | 3 | 8 | 48 | 28 | .
CCOC(=O)Cc1csc(NC(=S)NC(=O)c2ccc(C)cc2)n1 | 70* | -39 | -6 | -39 | -1 | -5 | 89*
CC(=O)Nc1ccc(N/C(N)=N/c2nc(C)cc(C)n2)cc1 | 0 | -9 | -5 | -5 | -19 | -6 | .
N#C/C(=C\c1c(Cl)cccc1Cl)c1nc2ccccc2[nH]1 | 5 | 11 | 4 | 2 | 20 | -14 | .
COc1cc(/C=C/c2nc(N)nc(-c3ccccc3O)n2)cc(OC)c1OC | 36* | -60 | -4 | ? | 24 | 47 | 21
CC(C)(C)c1ccc(-c2noc(CCC(=O)Nc3cccnc3)n2)cc1 | 91* | -45 | -15 | -46 | 2 | -54 | 91*
N#CC1=C(N)N(c2ncn[nH]2)C2=C(C(=O)CCC2)C1c1ccccc1 (stereo not given) | -9 | 26 | -3 | 7 | -15 | 10 | .
COCCN(C(=O)COC(=O)Cc1c[nH]c2ccccc12)c1c(N)n(Cc2ccccc2)c(=O)[nH]c1=O | 14 | -2 | . | -7 | -14 | 2 | .
O=C(NC1CCCCC1)C(c1ccc2ncccc2c1)N(Cc1cccs1)C(=O)c1cccs1 (stereo not given) | 13 | . | -5 | . | 2 | 9 | .
CCCOc1ccc(-c2c(C(=O)N/N=C/C3CCCCC3)nnn2-c2nonc2N)cc1 | -5 | 0 | -15 | 4 | 14 | 6 | .
COCCSc1ccccc1C(=O)Nc1ccc(S(=O)(=O)N2CCOCC2)cc1 | -19 | 0 | -8 | 1 | -1 | -3 | .
O=C(Nc1ccccc1F)Nc1ccccc1N1CCCCC1 | -22 | 2 | -19 | 7 | 9 | 4 | .
COc1ccc(NC(=O)c2ccc(COc3ccccc3Br)o2)cc1OC | 43* | 17 | -11 | -2 | 6 | 2 | 5
Cc1cc(C)c(-c2csc(NC(=O)c3n[nH]c(=O)c4ccccc34)n2)c(C)c1 | -333 | -12 | -3 | -15 | 14 | -14 | -227
Cc1nn(Cc2ccccc2Cl)c(C)c1C(=O)NCC(c1cccs1)N1CCOCC1 (stereo not given) | -17 | 14 | . | 0 | -2 | -7 | .
CCOc1cc(/C=C2\N=C(SC(C)C(N)=O)N(c3ccc(OC(F)F)cc3)C2=O)ccc1O (stereo not given) | 41* | 4 | 1 | -6 | -15 | 0 | 18
COc1ccc(N2CCN(CCCn3c(=S)[nH]c4ccccc4c3=O)CC2)cc1 | -309 | 4 | 21 | -5 | ? | -34 | -18
O=C(/C=C/Nc1ccccc1F)c1cccs1 | -349 | ? | -2 | 20 | -14 | -112 | -88
Cn1c(=O)[nH]c(=O)c2c1nc(N/N=C/c1ccncc1)n2Cc1ccc(Cl)cc1 | 38* | 21 | 1 | 6 | 5 | -1 | 18
O=C(CSc1ccc(Cl)cc1)Nc1cccc(NC(=O)c2ccco2)c1 | -5 | 7 | 4 | 5 | -11 | -4 | .
Nc1ncnc2c1ncn2[C@@H]1O[C@H](CNCC(O)CO)[C@@H](O)[C@H]1O (stereo not given in full) | 6 | . | . | . | . | . | .
COc1ccc(NC(=O)C2CCN(c3cc(-c4ccccc4)nc4ncnn34)CC2)cc1OC | 40* | . | -11 | . | . | 24 | 8
Cc1cccn2cc(CNc3ccccc3)nc12 | -67 | 8 | -1 | -6 | -4 | -54 | .
Cc1cccc(-n2nnc3c(=O)n(CC(=O)Nc4cc(C)on4)cnc32)c1 | 3 | 15 | -11 | 1 | 0 | 0 | .
SMILES | 697 NFkB inh | HSF-1 act | GPR7 antagonist | HSF1 inhib | T cruzi repl | Jurkat NFkB inh | 697 NFkB conf
NC(=O)c1c(NC(NC(=O)c2ccco2)(C(F)(F)F)C(F)(F)F)sc2c1CCCC2 | 39* | 17 | 5 | 5 | -7 | 11 | 7
COc1ccc(S(=O)(=O)NCCCN2CCCC2=O)cc1OC | 9 | -18 | 2 | -9 | -10 | 10 | .
CCOC(=O)N1CCN(CC(=O)N2CCC(C(N)=O)CC2)CC1 | 5 | -2 | -2 | -6 | 3 | -1 | .
NC[C@H](Cc1ccccc1)NCCCCC1CCCCC1 | -5 | . | . | . | . | 6 | .
C(=N\Nc1nc2ccccc2[nH]1)/c1cccc2nccnc12 | -341 | 64* | 5 | 58 | 13 | 5 | -110
COc1cc(/C=N/Nc2nc(Nc3ccccc3)nc(N3CCOCC3)n2)ccc1OC(=O)c1ccco1 | 49* | -14 | -13 | -14 | 62* | -45 | 39*
Cc1cc(C)n(-c2ncnc3ccccc23)n1 | 10 | -13 | -9 | 3 | 1 | 5 | .
CCOC(=O)c1cc2c(=O)n3ccccc3nc2n(C)c1=NC(=O)c1c(-c2c(F)cccc2Cl)noc1C | 48* | 12 | . | -4 | -2 | -15 | 5
CN(C)S(=O)(=O)N1CCN(CC(O)COc2ccc(-c3ccccc3)cc2)CC1 (stereo not given) | -3 | -1 | -18 | 0 | -1 | 5 | .
CC(=O)Nc1ccc(/C=C(\C#N)C(=O)NC2CCCCC2)cc1 | 46* | 26 | -7 | -3 | -21 | 3 | -8
CCOc1ccc(NCc2cccn2-c2nnc(N3CCC(C(=O)NCCCN4CC(C)CC(C)C4)CC3)s2)cc1 (stereo not given) | -20 | -10 | -4 | -4 | 42 | 14 | .
Nc1nc(Nc2ccccc2F)sc1C(=O)c1ccccc1 | -260 | 28 | -7 | 21 | -4 | -58 | -21
CCNc1nc(C)c2cc(Br)c(=O)n(CC)c2n1 | 41* | 7 | -8 | -12 | 25 | 26 | 40*
COc1ccc2nc(NC(=O)c3ccco3)sc2c1 | -256 | 1 | -11 | -11 | -14 | -27 | -320
CCC(C(=O)NC1CCCCC1)n1c2ccccc2c2nc(=O)cc(C)n21 (stereo not given) | -8 | 23 | -7 | 17 | 3 | -2 | .
Cc1cc(C)c(S(=O)(=O)NCc2ccncc2)c(C)c1 | 58* | -8 | 5 | -9 | -3 | 46 | 41*
CCn1c(=O)c2cc(C(=O)NCc3cccs3)sc2c2ccccc21 | 39* | . | -17 | . | . | -8 | 36*
Cc1cc(C)cc(C(=O)O/N=C(\N)c2ccc(Br)cc2)c1 | -47 | 23 | -7 | 8 | 35 | 0 | .
O=C(c1ccc(C(F)(F)F)cc1)C1CCCN(Cc2cccn2-c2ncccn2)C1 (stereo not given) | 20 | -26 | 8 | -8 | -3 | -13 | .
COc1ccc(-c2ccc(OC)c([C@H]3[C@H]4C=CC[C@@H](C)[C@@H]4C(=O)N3Cc3ccccc3)c2)cc1 | 54* | 3 | . | 4 | 51 | 13 | 39*
Cc1cc(C)cc(OCc2nnc(SCC(=O)c3ccccc3)o2)c1 | 46* | ? | -10 | 9 | 50 | 5 | 45*
CCNS(=O)(=O)c1ccc2c3c(cccc13)C(=O)N2 | 38* | -20 | -19 | -5 | -4 | 5 | 19
